Apaf-1 inh – inhibitors of human Apaf-1 apoptosome | O14727 | reconstituted apoptosome caspase-3 activity, DEVD-Rh110 fluorescence | inhibition, % at 20 µM | actives 0.71% (n = 330,000) | AID 489030; active = inhibition of at least 40% at 20 µM;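 note: plate controls were DMSO wells for no effect and DEVD-CHO caspase inhibitor wells for full effect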
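Material: reconstituted apoptosome with Apaf-1, cytochrome c, caspase-9, procaspase-3, dATP; medium: pH 7.5 Hepes buffer with CHAPS, BSA, DTT; also added: cytochrome c and DEVD-Rh110 substrate; timing: 30 min plus 50 min, RT; signal: Rh110 fluorescence intensity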
TDP2 absorb – TDP2 (human) inhibition, absorbance primary screen. recombinant TDP2, T5PNP hydrolysis, p-nitrophenol absorbance 415 nm. O95551. actives 0.34% (n = 370,000). inhibition, % at 12.8 µM;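 active = inhibition above the mean of all tested compounds plus 3 SD, set per campaign, cut at about 25% in these data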;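 note: 0% = DMSO with enzyme and 100% = buffer with substrate but no TDP2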
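test system = human TDP2 enzyme | input = TDP2 enzyme at 120 nM final | medium = 50 mM Tris-HCl pH 7.5 with Mg2+, KCl, DTT, BSA | also added = T5PNP substrate, 5 mM | times = 2 h at 37 °C | technique = epi absorbance | benchmarks = high control without enzyme, low control DMSO plus TDP2 | replication = each compound tested once, singlicate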
PAFAH1B2 FP inh – PAFAH1B2 (human) inhibition; P68402; recombinant PAFAH1B2, FP-rhodamine activity probe, fluorescence polarization; actives 1.2% (n = 340,000); inhibition, % at 3.39 µM;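 active = inhibition above the mean of all tested compounds plus 3 SD, cut at about 24% in these data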;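 note: 0% = enzyme with DMSO and 100% = wells lacking PAFAH1B2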
PAFAH2 inh – PAFAH2 (human) inhibition. Q99487. recombinant PAFAH2, FP-rhodamine activity probe, fluorescence polarization. inhibition, % at 3.39 µM. actives 0.99% (n = 340,000). AID 492956;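 active = inhibition above the mean over all tested compounds plus 3 SD, cut at about 30% in these data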;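 note: inhibitors block probe labeling of enzyme so polarization drops; 0% = enzyme with DMSO and 100% = wells lacking PAFAH2 protein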
PAFAH1B3 FP inh – PAFAH1B3 (human) inhibition; inhibition, % at 3.39 µM; Q15102; actives 0.28% (n = 340,000); recombinant PAFAH1B3, FP-rhodamine probe, fluorescence polarization;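 active = inhibition above the screen-wide average of all tested compounds plus 3 SD, cut at about 25% in these data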;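 note: 0% = enzyme with DMSO only and 100% = wells lacking PAFAH1B3 protein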
PAFAH2 confirm – PAFAH2 (human) inhibition, confirmed. AID 493030. shares compounds with PAFAH2 inh. actives 65% (n = 2,300). recombinant PAFAH2, FP-rhodamine activity probe, fluorescence polarization. inhibition, % at 3.39 µM;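 active = mean inhibition over three repeats above a set limit taken from the earlier primary screen, cut at about 30% in these data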;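 note: inhibitor blocks binding of rhodamine activity probe so polarization falls; 0% = enzyme with DMSO and 100% = wells lacking PAFAH2 protein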
* hit, by the source's call; . = no result shown. Only some compounds are listed: those with a hit (about 2.3% of all), similar ones and a draw of the others.

SMILES	Apaf-1 inh	TDP2 absorb	PAFAH1B2 FP inh	PAFAH2 inh	PAFAH1B3 FP inh	PAFAH2 confirm
CCN(CC)S(=O)(=O)c1cc(C(=O)OCC(=O)NC(=O)c2cccn2C)ccc1C	2	9	6	62*	-4	50*
COc1cc(/C=C/C(=O)OCC(=O)N2CCc3ccccc3C2)ccc1O	-4	6	0	35*	8	36*
Cc1c(C)c2c(OCC(=O)NCC3CCC(C(=O)O)CC3)cc3c(c2oc1=O)CCC(C)(C)O3 (stereo unspecified)	.	4	.	.	.	.
C=CCN1C(=O)[C@@H](CC(=O)NCc2ccccc2)[C@]2(C(=O)OC)CCCCC=C12	.	-4	.	.	.	.
O=C(CSc1cccc[n+]1[O-])c1ccccc1Br	0	9	3	39*	2	39*
O=C(COC(=O)/C=C/c1cccc(F)c1)Nc1cccc(S(=O)(=O)NC2=NCCCCC2)c1	8	-13	4	39*	-1	16
O=C(COC(=O)c1cc2ccccc2cc1O)NC1CCCCC1	-5	-11	3	48*	5	33*
O=C(COC(=O)/C=C/c1ccco1)NCc1ccc(Cl)cc1	-4	0	4	43*	2	38*
C[C@H]1COc2cc(Br)ccc2S(=O)(=O)N1Cc1cn(Cc2ccccc2)nn1	.	2	.	.	.	.
Cc1ccc(NC(=O)COC(=O)c2ccc(CN3CCCC3=O)cc2)c(Cl)c1	3	-10	3	69*	0	71*
CCCCCCC(=O)NC1CCCCN(Cc2ccc(C)cc2)C1=O (stereo unspecified)	.	1	.	.	.	.
CCC(C)NC(=O)COC(=O)c1csc2c1CCCC2 (stereo unspecified)	-10	5	5	57*	-6	47*
COc1ccc(C(=O)O/N=C(\C)c2ccccc2)cc1	6	-6	1	62*	3	45*
Cc1ccc(C)c(SCC(=O)NNC(=O)c2csc(N3CCOCC3)n2)c1	6	-18	3	30*	1	31*
N#CC1(NC(=O)COC(=O)c2ccccc2SCC(=O)N2CCCC2)CCCCC1	7	17	-8	81*	-2	80*
Cc1cnc(C(=O)Nc2nnc(SCc3c(Cl)cccc3Cl)s2)cn1	16	1	1	60*	13	50*
CC1(C)CC(=O)C=C(Nc2ccccc2NC(=O)c2ccc(F)cc2F)C1	.	-1	.	.	.	.
CC(=O)c1c(C)[nH]c(C(=O)OCC(=O)NCC(C)C)c1C	-5	6	-2	31*	8	16
CC(C)c1ccc(NC(=O)COC(=O)C2CCCCC2)cc1	10	-12	2	45*	2	29
CC(=O)Nc1ccc(CN2CCN(C3CCCC3)C(CCO)C2)cc1 (stereo unspecified)	2	-1	2	-4	-1	.
C=C(C)c1cccc(C(C)(C)NC(=O)NNC(=O)c2ccccc2O)c1	13	-9	1	35*	19	30
Cc1cc(NC(=O)COC(=O)c2ccc(C)c(C)c2)no1	8	9	-1	52*	4	34*
O=C(OCc1nnc(-c2ccccc2)o1)c1cccnc1Cl	-2	-4	3	21	3	.
O=C(COC(=O)c1ccc(Br)cc1)NC1CCCC1	5	-15	-1	67*	4	69*
CCCC(=Nc1ccccc1)C1=C(O)C(C(=O)OC)C(C)(C)CC1=O (stereo unspecified)	-3	-9	1	0	1	.
SMILES	Apaf-1 inh	TDP2 absorb	PAFAH1B2 FP inh	PAFAH2 inh	PAFAH1B3 FP inh	PAFAH2 confirm
O=C(COC(=O)C1CC1)Nc1ccc2c(c1)OCO2	-33	0	-2	67*	-2	54*
CCOc1ccccc1C(=O)OCC(=O)Nc1ccc(N2CCCCC2)cc1	27	9	4	36*	-5	28
C=CCC(CC=C)(NC(=O)c1ccccc1)c1ccccc1	-1	-2	20	8	-2	.
COC(=O)[C@H](CC(C)C)N1Cc2nnn(Cc3ccc(C)cc3)c2-c2cc(F)ccc2S1(=O)=O	.	-13	.	.	.	.
O=C(COC(=O)c1cccs1)NC1CCCCC1	-4	-7	5	76*	3	85*
CCC1(C)Cc2ccccc2-c2nc(NCCO)[nH]c(=O)c21 (stereo unspecified)	10	-8	5	3	-6	.
N#Cc1cc(F)cc(OC[C@@H](O)CN2CCC(C(O)(c3ccccc3)c3ccccc3)CC2)c1	.	-4	.	.	.	.
O=C(COC(=O)/C=C/c1ccccc1)NCc1ccc(Cl)cc1	-4	6	1	34*	8	34*
COc1ccccc1NC(=O)COC(=O)C12CC3CC(CC(Cl)(C3)C1)C2	23	-5	24	1	4	.
Cc1[nH]n(-c2ccc(Br)cc2)c(=O)c1/C=N/NC(=O)c1ccccc1	16	7	7	9	19	.
Cc1ccc(NC(=O)C2CCN(c3nnc(-n4cccc4)s3)CC2)c(C)c1	.	2	.	.	.	.
COc1ccccc1CC(=O)Nc1ccccc1O	-2	2	-5	58*	5	60*
O=C(NC1CCCCC1)C(c1ccncc1)N(Cc1ccc2c(c1)OCO2)C(=O)c1cnsn1 (stereo unspecified)	15	-10	7	33*	0	18
O=C(COC(=O)/C=C/c1ccccc1Cl)NCc1ccccc1	-2	-1	3	29	11	.
CC(=O)Nc1ccc(C(=O)OCC(=O)NC(=O)NC(C)(C)C)cc1	-2	6	1	41*	7	31*
CCOc1ccc(/C=C/C(=O)c2cc(Br)ccc(=O)c2O)cc1	.	-6	-2	16	11	.
CNc1nc(OCC(F)(F)F)nc(OCC(F)(F)F)n1	-21	1	5	-5	-4	.
CC(c1ccncn1)N(C)C(=O)c1ccc2oc(Cc3ccccc3)nc2c1 (stereo unspecified)	0	2	-3	36*	6	27
COc1cccc(-n2sc3c(c2=S)-c2cc(OC)ccc2NC3(C)C)c1	-9	8	3	3	3	.
NC(=NCCc1ccccc1)NS(=O)(=O)c1cccs1	-4	0	9	3	2	.
CN1CCCCC(NC(=O)c2c(F)cccc2F)C1=O (stereo unspecified)	.	-2	.	.	.	.
COc1ccc(/C=C/C(=O)OCC(=O)NCc2ccccc2)cc1OC	5	8	4	50*	7	47*
COC(=O)[C@]12C[C@H](CC(=O)N3CCCCC3)C(=O)N(Cc3ccccc3)C1=C[C@H](C(C)(C)C)O[C@@H]2C	.	9	.	.	.	.
